Laboratory results taken from ChEMBL document CHEMBL4130601, “Oxygenated N-Acyl Alanine Methyl Esters (NAMEs) from the Marine Bacterium Roseovarius tolerans EL-164” (2018).
Converted amounts (≈) assume the structure as drawn. The source made the active and inactive calls. The calls are words filed in the database; no cut-off is given here.

How the values were obtained:
Pseudomonas putida [1] = assay: Inhibition of N-acyl-homoserinlactone-related quorum sensing activity in Pseudomonas putida F117 at 5 uM measured up to 5.5 hrs by fluorescence assay
In short: (§1)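 The sensor strain P. putida F117 (pKRC12) was grown overnight in Luria−Bertani medium with gentamycin (20 μg/mL) at 30 °C, shaking at 160 rpm. Test samples were added at different concentrations.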

Escherichia coli = assay: Antibacterial activity against TolC-deficient Escherichia coli after 16 to 20 hrs by microdilution method; assay type: functional
In short: (§2)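 Samples were serially diluted from 2 mg/mL stocks and the cells added. Growth was 16−20 h at the optimal temperature (30 or 37 °C). MIC was taken as the lowest concentration with no visible growth.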

Micrococcus luteus = assay: Antibacterial activity against Micrococcus luteus DSM 1790 after 16 to 20 hrs by microdilution method; assay type: functional; in short: as §2
Staphylococcus aureus = assay: Antibacterial activity against Staphylococcus aureus Newman after 16 to 20 hrs by microdilution method; assay type: functional; in short: as §2
Mucor hiemalis = assay: Antibacterial activity against Mucor hiemalis DSM 2656 after 16 to 20 hrs by microdilution method; assay type: functional
In short: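 The fungus, in mid-log phase, was diluted to about 5 × 10⁵ to 5 × 10⁶ cfu/mL final in Myc medium (1% phytone peptone, 1% glucose, 50 mM HEPES, pH 7.0). Samples were serially diluted from 2 mg/mL stocks. Growth was 16−20 h at 30 or 37 °C. MIC was taken as the lowest concentration with no visible growth.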

Pseudomonas putida [2] = assay: Induction of N-acyl-homoserinlactone-related quorum sensing activity in Pseudomonas putida F117 measured up to 5.5 hrs by fluorescence assay; in short: as §1
Bacillus subtilis = assay: Antibacterial activity against Bacillus subtilis DSM 10 after 16 to 20 hrs by microdilution method; assay type: functional; in short: as §2
Staphylococcus carnosus = assay: Antibacterial activity against Staphylococcus carnosus DSM 20501 after 16 to 20 hrs by microdilution method; assay type: functional; in short: as §2

SMILES	inhibition (Pseudomonas putida [1])	MIC (Escherichia coli)	MIC (Micrococcus luteus)	MIC (Staphylococcus aureus)	MIC (Mucor hiemalis)	Activity (Pseudomonas putida [2])	MIC (Bacillus subtilis)	MIC (Staphylococcus carnosus)
COC(=O)[C@H](C)NC(=O)CCCCCCC/C=C\CCCCCCO	inactive	8 to 16 µg/mL (≈ 22.5 to 45 µM)	32 to 64 µg/mL (≈ 90 to 180 µM)	32 to 64 µg/mL (≈ 90 to 180 µM)	32 to 64 µg/mL (≈ 90 to 180 µM)	inactive		
CCCCCC/C=C\CCCCCCCC(=O)N[C@@H](C)C(=O)OC	inactive					inactive		
CCCCCC/C=C\CCCCCC(=O)CC(=O)N[C@@H](C)C(=O)OC		16 µg/mL (≈ 45.3 µM)	16 µg/mL (≈ 45.3 µM)				16 µg/mL (≈ 45.3 µM)	8 µg/mL (≈ 22.6 µM)
CCCCCC/C=C\CCCCCC(O)CC(=O)N[C@@H](C)C(=O)OC (stereo partly specified)		16 µg/mL (≈ 45 µM)	8 µg/mL (≈ 22.5 µM)				128 µg/mL (≈ 360 µM)	16 µg/mL (≈ 45 µM)
